# Assay results taken from ChEMBL document CHEMBL3769325, “Exploration of 2-benzylbenzimidazole scaffold as novel inhibitor of NF-κB” (Bioorg Med Chem, 2016).
# Key:
# RAW264.7 = test: Inhibition of LPS induced NF-kappa-B transcriptional activity in mouse RAW264.7 cells at 30 uM after 20 hrs by SEAP reporter assay; type: cell-based
# In short: (§1)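 RAW 264.7 cells stably transfected with an NF-κB-driven SEAP reporter, stimulated with LPS. Culture supernatants were heated to 65 °C for 5 min, then reacted in the dark with 4-methylumbelliferyl phosphate (500). SEAP activity was read as RFU at ex 360/em 450 nm. Results are given as IC50 or as % inhibition at 30, from three independent experiments, each averaged from triplicates.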
# [1] = Inhibition of LPS induced NF-kappa-B transcriptional activity in mouse RAW264.7 cells after 20 hrs by SEAP reporter assay; type: cell-based; conditions: RAW264.7, 20 h; in short: as §1
compound,measurement,setting,value
COc1ccccc1Cc1nc2ccccc2[nH]1,inhibition,RAW264.7,85%
same,IC50,[1],2.4 µM
c1ccc(Cc2nc3ccccc3[nH]2)cc1 [BENDAZOL],inhibition,RAW264.7,43%
same,IC50,[1],18.4 µM
O=[N+]([O-])c1ccc(Cc2nc3ccccc3[nH]2)cc1,inhibition,RAW264.7,64%
same,IC50,[1],12 µM
COc1ccc(Cc2nc3ccccc3[nH]2)cc1OC,inhibition,RAW264.7,32%
same,IC50,[1],> 30 µM
COc1ccc(Cc2nc3cc(OC)ccc3[nH]2)cc1,inhibition,RAW264.7,61%
same,IC50,[1],> 30 µM
Clc1ccc(-c2nc3ccccc3[nH]2)cc1,inhibition,RAW264.7,12%
same,IC50,[1],> 30 µM
COc1ccc(Cc2nc3ccccc3o2)cc1,inhibition,RAW264.7,42%
same,IC50,[1],> 30 µM
COc1ccc2[nH]c(Cc3ccccc3)nc2c1,inhibition,RAW264.7,45%
same,IC50,[1],18 µM
Clc1ccc2[nH]c(Cc3ccccc3)nc2c1,inhibition,RAW264.7,31%
same,IC50,[1],> 30 µM
Clc1ccc(Cc2nc3ccccc3[nH]2)cc1Cl,inhibition,RAW264.7,63%
same,IC50,[1],15 µM
c1ccc(-c2nc3ccccc3[nH]2)cc1,inhibition,RAW264.7,22%
same,IC50,[1],> 30 µM
Oc1ccc(Cc2nc3ccccc3[nH]2)cc1,inhibition,RAW264.7,75%
same,IC50,[1],6 µM
Oc1ccc(Cc2nc3ccccc3[nH]2)cc1O,inhibition,RAW264.7,75%
same,IC50,[1],6 µM
Cc1ccc(Cc2nc3ccccc3[nH]2)cc1,inhibition,RAW264.7,60%
same,IC50,[1],19 µM
COc1ccc(Cc2nc3ccccc3s2)cc1,inhibition,RAW264.7,67%
same,IC50,[1],9 µM
COc1ccc(CCc2nc3ccccc3[nH]2)cc1,inhibition,RAW264.7,50%
same,IC50,[1],> 30 µM
COc1ccc(Cc2nc3cc(Cl)ccc3[nH]2)cc1,inhibition,RAW264.7,66%
same,IC50,[1],10 µM
Clc1ccccc1Cc1nc2ccccc2[nH]1,inhibition,RAW264.7,33%
same,IC50,[1],> 30 µM
COc1ccc(-c2nc3ccccc3[nH]2)cc1,inhibition,RAW264.7,22%
same,IC50,[1],> 30 µM
COc1cc(Cc2nc3ccccc3[nH]2)cc(OC)c1OC,inhibition,RAW264.7,32%
same,IC50,[1],> 30 µM
c1ccc(Cc2nc3ccccc3o2)cc1,inhibition,RAW264.7,33%
same,IC50,[1],> 30 µM
Nc1ccc(Cc2nc3ccccc3[nH]2)cc1,inhibition,RAW264.7,40%
same,IC50,[1],> 30 µM
Clc1cccc(Cc2nc3ccccc3[nH]2)c1,inhibition,RAW264.7,66%
same,IC50,[1],10 µM
CC(C)CCOc1cccc(O)c1C(=O)/C=C/c1ccc(O)cc1,IC50,[1],10 µM
Clc1ccc(Cc2nc3cc(Cl)ccc3[nH]2)cc1,inhibition,RAW264.7,76%
same,IC50,[1],5 µM
FC(F)(F)c1ccc(Cc2nc3ccccc3[nH]2)cc1,inhibition,RAW264.7,55%
same,IC50,[1],16.4 µM
CS(=O)(=O)c1ccc(Cc2nc3ccccc3[nH]2)cc1,inhibition,RAW264.7,43%
same,IC50,[1],28 µM
COc1ccc(Cc2nc3ccccc3[nH]2)cc1,inhibition,RAW264.7,90%
same,IC50,[1],1.7 µM
Clc1ccc(Cc2nc3ccccc3[nH]2)cc1,inhibition,RAW264.7,85%
same,IC50,[1],2.4 µM
